{"source": "ChEMBL document CHEMBL5303300", "about": "“EUbOPEN Chemogenomics Library - Multiplex” (2023)", "tested_on": "HEK-293T", "test": "Multiplex assay against HEK293T", "type": "toxicity, cell-based", "conditions": "human, number of replicates 2", "how_it_was_run": "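Live cells were stained at seeding with Hoechst33342, BioTracker Green Microtubule Cytoskeleton Dye, MitoTracker Red and Annexin V Alexa Fluor 680. Following compound addition, they were imaged on a CQ1 microscope at 37°C and 5% CO2 and gated by CellPathfinder machine learning into Hoechst high-intensity objects or normal cells, with normal cells split into healthy, pyknosed or fragmented nuclei and pyknosed cells into mitotic or apoptotic. Tubulin, mitochondrial-mass and membrane-permeability phenotypes are per cents of healthy-nucleus cells.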", "key": {"[1]": {"conditions": "12 h, 1 µM, compound concentration 1 uM"}, "[2]": {"conditions": "12 h, 10 µM, compound concentration 10 uM"}, "[3]": {"conditions": "24 h, 1 µM, compound concentration 1 uM"}, "[4]": {"conditions": "24 h, 10 µM, compound concentration 10 uM"}, "[5]": {"conditions": "48 h, 1 µM, compound concentration 1 uM"}, "[6]": {"conditions": "48 h, 10 µM, compound concentration 10 uM"}}, "note": "Several values for one entry are separate records, joined by “and”; a condition that tells them apart may be missing. Equal values may be shown once."}
{"smiles": "CC(C)c1c(NC(=O)Nc2ccc(Cl)cc2)c(=O)n(-c2ccccc2)n1C", "values": [{"measurement": "Population Apoptotic (%)", "setting": "[1]", "result": "40% and 36%"}, {"measurement": "Population Fragmented Nuclei (%)", "setting": "[1]", "result": "3% and 2%"}, {"measurement": "Population Healthy Nuclei (%)", "setting": "[1]", "result": "85% and 86%"}, {"measurement": "Population Hoechst High Intensity Objects (%)", "setting": "[1]", "result": "6% and 5%"}, {"measurement": "Population Membrane Permeable-Phenotype (%)", "setting": "[1]", "result": "3% and 2%"}, {"measurement": "Population Mitochondria Different-Phenotype (%)", "setting": "[1]", "result": "11% and 14%"}, {"measurement": "Population Mitotic Cells (%)", "setting": "[1]", "result": "59% and 63%"}, {"measurement": "Population Normal (%)", "setting": "[1]", "result": "93% and 94%"}, {"measurement": "Population Pyknosed Nuclei (%)", "setting": "[1]", "result": "10% and 11%"}, {"measurement": "Population Tubulin-Different-Phenotype (%)", "setting": "[1]", "result": "48% and 50%"}, {"measurement": "Total Cell Count", "setting": "[1]", "result": "880 and 697"}, {"measurement": "Population Apoptotic (%)", "setting": "[2]", "result": "49% and 41%"}, {"measurement": "Population Fragmented Nuclei (%)", "setting": "[2]", "result": "2% and 4%"}, {"measurement": "Population Healthy Nuclei (%)", "setting": "[2]", "result": "86% and 81%"}, {"measurement": "Population Hoechst High Intensity Objects (%)", "setting": "[2]", "result": "8% and 4%"}, {"measurement": "Population Membrane Permeable-Phenotype (%)", "setting": "[2]", "result": "4% and 6%"}, {"measurement": "Population Mitochondria Different-Phenotype (%)", "setting": "[2]", "result": "14% and 18%"}, {"measurement": "Population Mitotic Cells (%)", "setting": "[2]", "result": "50% and 58%"}, {"measurement": "Population Normal (%)", "setting": "[2]", "result": "91% and 95%"}, {"measurement": "Population Pyknosed Nuclei (%)", "setting": "[2]", "result": "11% and 14%"}, {"measurement": "Population Tubulin-Different-Phenotype (%)", "setting": "[2]", "result": "57% and 50%"}, {"measurement": "Total Cell Count", "setting": "[2]", "result": "669 and 576"}, {"measurement": "Population Apoptotic (%)", "setting": "[3]", "result": "36% and 39%"}, {"measurement": "Population Fragmented Nuclei (%)", "setting": "[3]", "result": 5, "unit": "%"}, {"measurement": "Population Healthy Nuclei (%)", "setting": "[3]", "result": "87% and 88%"}, {"measurement": "Population Hoechst High Intensity Objects (%)", "setting": "[3]", "result": 8, "unit": "%"}, {"measurement": "Population Membrane Permeable-Phenotype (%)", "setting": "[3]", "result": "4% and 3%"}, {"measurement": "Population Mitochondria Different-Phenotype (%)", "setting": "[3]", "result": "3% and 5%"}, {"measurement": "Population Mitotic Cells (%)", "setting": "[3]", "result": "63% and 60%"}, {"measurement": "Population Normal (%)", "setting": "[3]", "result": 91, "unit": "%"}, {"measurement": "Population Pyknosed Nuclei (%)", "setting": "[3]", "result": "6% and 5%"}, {"measurement": "Population Tubulin-Different-Phenotype (%)", "setting": "[3]", "result": "27% and 32%"}, {"measurement": "Total Cell Count", "setting": "[3]", "result": "1449 and 1121"}, {"measurement": "Population Apoptotic (%)", "setting": "[4]", "result": "54% and 40%"}, {"measurement": "Population Fragmented Nuclei (%)", "setting": "[4]", "result": 6, "unit": "%"}, {"measurement": "Population Healthy Nuclei (%)", "setting": "[4]", "result": "85% and 83%"}, {"measurement": "Population Hoechst High Intensity Objects (%)", "setting": "[4]", "result": "8% and 5%"}, {"measurement": "Population Membrane Permeable-Phenotype (%)", "setting": "[4]", "result": 3, "unit": "%"}, {"measurement": "Population Mitochondria Different-Phenotype (%)", "setting": "[4]", "result": "5% and 8%"}, {"measurement": "Population Mitotic Cells (%)", "setting": "[4]", "result": "45% and 59%"}, {"measurement": "Population Normal (%)", "setting": "[4]", "result": "91% and 94%"}, {"measurement": "Population Pyknosed Nuclei (%)", "setting": "[4]", "result": "7% and 10%"}, {"measurement": "Population Tubulin-Different-Phenotype (%)", "setting": "[4]", "result": "37% and 33%"}, {"measurement": "Total Cell Count", "setting": "[4]", "result": "1033 and 815"}, {"measurement": "Population Apoptotic (%)", "setting": "[5]", "result": "10% and 15%"}, {"measurement": "Population Fragmented Nuclei (%)", "setting": "[5]", "result": "14% and 10%"}, {"measurement": "Population Healthy Nuclei (%)", "setting": "[5]", "result": "83% and 86%"}, {"measurement": "Population Hoechst High Intensity Objects (%)", "setting": "[5]", "result": "9% and 10%"}, {"measurement": "Population Membrane Permeable-Phenotype (%)", "setting": "[5]", "result": "5% and 3%"}, {"measurement": "Population Mitochondria Different-Phenotype (%)", "setting": "[5]", "result": 0, "unit": "%"}, {"measurement": "Population Mitotic Cells (%)", "setting": "[5]", "result": "89% and 84%"}, {"measurement": "Population Normal (%)", "setting": "[5]", "result": "90% and 89%"}, {"measurement": "Population Pyknosed Nuclei (%)", "setting": "[5]", "result": "2% and 3%"}, {"measurement": "Population Tubulin-Different-Phenotype (%)", "setting": "[5]", "result": "13% and 15%"}, {"measurement": "Total Cell Count", "setting": "[5]", "result": "3573 and 2488"}, {"measurement": "Population Apoptotic (%)", "setting": "[6]", "result": "16% and 17%"}, {"measurement": "Population Fragmented Nuclei (%)", "setting": "[6]", "result": "15% and 13%"}, {"measurement": "Population Healthy Nuclei (%)", "setting": "[6]", "result": "81% and 83%"}, {"measurement": "Population Hoechst High Intensity Objects (%)", "setting": "[6]", "result": "8% and 9%"}, {"measurement": "Population Membrane Permeable-Phenotype (%)", "setting": "[6]", "result": "7% and 4%"}, {"measurement": "Population Mitochondria Different-Phenotype (%)", "setting": "[6]", "result": "0% and 1%"}, {"measurement": "Population Mitotic Cells (%)", "setting": "[6]", "result": "83% and 82%"}, {"measurement": "Population Normal (%)", "setting": "[6]", "result": "91% and 90%"}, {"measurement": "Population Pyknosed Nuclei (%)", "setting": "[6]", "result": "3% and 2%"}, {"measurement": "Population Tubulin-Different-Phenotype (%)", "setting": "[6]", "result": "19% and 15%"}, {"measurement": "Total Cell Count", "setting": "[6]", "result": "2549 and 1775"}]}
{"smiles": "c1ccc2c(-c3coc4cc(-c5ccc(N6CCNCC6)cc5)cnc34)ccnc2c1", "values": [{"measurement": "Population Apoptotic (%)", "setting": "[1]", "result": "49% and 54%"}, {"measurement": "Population Healthy Nuclei (%)", "setting": "[1]", "result": "84% and 87%"}, {"measurement": "Population Mitotic Cells (%)", "setting": "[1]", "result": "50% and 45%"}, {"measurement": "Population Normal (%)", "setting": "[1]", "result": 94, "unit": "%"}, {"measurement": "Population Pyknosed Nuclei (%)", "setting": "[1]", "result": "13% and 10%"}, {"measurement": "Population Tubulin-Different-Phenotype (%)", "setting": "[1]", "result": "46% and 49%"}, {"measurement": "Total Cell Count", "setting": "[1]", "result": "595 and 552"}, {"measurement": "Population Apoptotic (%)", "setting": "[2]", "result": "75% and 58%"}, {"measurement": "Population Healthy Nuclei (%)", "setting": "[2]", "result": "32% and 33%"}, {"measurement": "Population Mitotic Cells (%)", "setting": "[2]", "result": "24% and 41%"}, {"measurement": "Population Normal (%)", "setting": "[2]", "result": "82% and 84%"}, {"measurement": "Population Pyknosed Nuclei (%)", "setting": "[2]", "result": 59, "unit": "%"}, {"measurement": "Population Tubulin-Different-Phenotype (%)", "setting": "[2]", "result": "86% and 81%"}, {"measurement": "Total Cell Count", "setting": "[2]", "result": "394 and 507"}, {"measurement": "Population Apoptotic (%)", "setting": "[3]", "result": "36% and 45%"}, {"measurement": "Population Healthy Nuclei (%)", "setting": "[3]", "result": "88% and 87%"}, {"measurement": "Population Mitotic Cells (%)", "setting": "[3]", "result": "63% and 54%"}, {"measurement": "Population Normal (%)", "setting": "[3]", "result": "95% and 93%"}, {"measurement": "Population Pyknosed Nuclei (%)", "setting": "[3]", "result": 9, "unit": "%"}, {"measurement": "Population Tubulin-Different-Phenotype (%)", "setting": "[3]", "result": "34% and 40%"}, {"measurement": "Total Cell Count", "setting": "[3]", "result": "920 and 770"}, {"measurement": "Population Apoptotic (%)", "setting": "[4]", "result": "85% and 72%"}, {"measurement": "Population Healthy Nuclei (%)", "setting": "[4]", "result": "19% and 24%"}, {"measurement": "Population Mitotic Cells (%)", "setting": "[4]", "result": "14% and 27%"}, {"measurement": "Population Normal (%)", "setting": "[4]", "result": "82% and 80%"}, {"measurement": "Population Pyknosed Nuclei (%)", "setting": "[4]", "result": "71% and 67%"}, {"measurement": "Population Tubulin-Different-Phenotype (%)", "setting": "[4]", "result": "89% and 87%"}, {"measurement": "Total Cell Count", "setting": "[4]", "result": "387 and 484"}, {"measurement": "Population Apoptotic (%)", "setting": "[5]", "result": "13% and 18%"}, {"measurement": "Population Healthy Nuclei (%)", "setting": "[5]", "result": "90% and 89%"}, {"measurement": "Population Mitotic Cells (%)", "setting": "[5]", "result": "86% and 81%"}, {"measurement": "Population Normal (%)", "setting": "[5]", "result": "93% and 92%"}, {"measurement": "Population Pyknosed Nuclei (%)", "setting": "[5]", "result": "4% and 5%"}, {"measurement": "Population Tubulin-Different-Phenotype (%)", "setting": "[5]", "result": "18% and 22%"}, {"measurement": "Total Cell Count", "setting": "[5]", "result": "1932 and 1615"}, {"measurement": "Population Apoptotic (%)", "setting": "[6]", "result": "90% and 79%"}, {"measurement": "Population Healthy Nuclei (%)", "setting": "[6]", "result": "11% and 23%"}, {"measurement": "Population Mitotic Cells (%)", "setting": "[6]", "result": "9% and 20%"}, {"measurement": "Population Normal (%)", "setting": "[6]", "result": "81% and 79%"}, {"measurement": "Population Pyknosed Nuclei (%)", "setting": "[6]", "result": "74% and 64%"}, {"measurement": "Population Tubulin-Different-Phenotype (%)", "setting": "[6]", "result": "86% and 91%"}, {"measurement": "Total Cell Count", "setting": "[6]", "result": "372 and 450"}]}
